≈ marks a conversion by molar mass, not a printed value. Calls of active or inactive are those of the source. The calls are words filed in the database; no cut-off is given here.
Tests used:
[1] = test system: Mycobacterium tuberculosis; experiment: Antimycobacterial activity against Mycobacterium tuberculosis H37Rv CNCTC My 331/88 after 14 days; assay type: functional; conditions: H37Rv CNCTC My 331/88, 336 h
In short: (§1)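 M. tuberculosis strains (H37Rv and clinical MDR/XDR isolates) tested by microdilution in Šula's semisynthetic medium. Compounds were dissolved in DMSO and tested at 32 to 0.03 µM in twofold steps. Inoculum was a 1.0 McFarland suspension diluted 10-3. Plates were incubated at 37 °C and read at 14 and 21 days.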

[2] = test system: Mycobacterium tuberculosis; experiment: Antimycobacterial activity against Mycobacterium tuberculosis H37Rv CNCTC My 331/88 after 21 days; assay type: functional; conditions: H37Rv CNCTC My 331/88, 504 h; in short: as §1
[3] = test system: Mycobacterium avium; experiment: Antimycobacterial activity against Mycobacterium avium CNCTC My 330/88 after 14 days; assay type: functional; conditions: CNCTC My 330/88, 336 h
In short: (§2)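 M. avium was tested by microdilution in Šula's semisynthetic medium, with compounds dissolved in DMSO and serially diluted from 1000 down to 1. Inoculum was a 1.0 McFarland suspension diluted 10-5. Plates were incubated at 37 °C and read at 14 and 21 days. […] Isoniazid and rifampicin served as standards.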

[4] = test system: Mycobacterium avium; experiment: Antimycobacterial activity against Mycobacterium avium CNCTC My 330/88 after 21 days; assay type: functional; conditions: CNCTC My 330/88, 504 h; in short: as §2
[5] = test system: Mycobacterium kansasii; experiment: Antimycobacterial activity against Mycobacterium kansasii CNCTC My 235/80 after 7 days; assay type: functional; conditions: CNCTC My 235/80, 168 h
In short: (§3)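 Microdilution in Šula's semisynthetic medium; compounds in DMSO at 32–0.03 µM. Inoculum from 1.0 McFarland suspension diluted 10-4. […] Isoniazid and rifampicin as reference drugs.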

[6] = test system: Mycobacterium kansasii; experiment: Antimycobacterial activity against Mycobacterium kansasii CNCTC My 235/80 after 14 days; assay type: functional; conditions: CNCTC My 235/80, 336 h; in short: as §3
[7] = test system: Mycobacterium kansasii; experiment: Antimycobacterial activity against Mycobacterium kansasii CNCTC My 235/80 after 21 days; assay type: functional; conditions: CNCTC My 235/80, 504 h; in short: as §3
[8] = test system: Mycobacterium tuberculosis; experiment: Antimycobacterial activity against XDR Mycobacterium tuberculosis Praha 131 after 14 days; assay type: functional; conditions: Praha 131, 336 h; in short: as §1
[9] = test system: Mycobacterium tuberculosis; experiment: Antimycobacterial activity against XDR Mycobacterium tuberculosis Praha 131 after 21 days; assay type: functional; conditions: Praha 131, 504 h; in short: as §1
[10] = test system: Staphylococcus aureus; experiment: Antibacterial activity against Staphylococcus aureus subsp. aureus ATCC 29213 CCM 4223 at highest concentration measured after 24 to 48 hrs by alamar blue dye based broth microdilution assay; assay type: functional, organism-based
[11] = test system: Staphylococcus aureus; experiment: Antibacterial activity against methicillin-resistant Staphylococcus aureus subsp. aureus ATCC 43300 CCM 4750 at highest concentration measured after 24 to 48 hrs by alamar blue dye based broth microdilution assay; assay type: functional, organism-based
[12] = test system: Staphylococcus epidermidis; experiment: Antibacterial activity against Staphylococcus epidermidis at highest concentration measured after 24 to 48 hrs by alamar blue dye based broth microdilution assay; assay type: functional, organism-based
[13] = test system: Enterococcus faecalis; experiment: Antibacterial activity against Enterococcus faecalis ATCC 29212 CCM 4224 at highest concentration measured after 24 to 48 hrs by alamar blue dye based broth microdilution assay; assay type: functional, organism-based
[14] = test system: Escherichia coli; experiment: Antibacterial activity against Escherichia coli ATCC 25922 CCM 3954 at highest concentration measured after 24 to 48 hrs by alamar blue dye based broth microdilution assay; assay type: functional, organism-based
[15] = test system: Klebsiella pneumoniae; experiment: Antibacterial activity against Klebsiella pneumoniae at highest concentration measured after 24 to 48 hrs by alamar blue dye based broth microdilution assay; assay type: functional, organism-based
[16] = test system: Serratia marcescens; experiment: Antibacterial activity against Serratia marcescens at highest concentration measured after 24 to 48 hrs by alamar blue dye based broth microdilution assay; assay type: functional, organism-based
[17] = test system: Pseudomonas aeruginosa; experiment: Antibacterial activity against Pseudomonas aeruginosa ATCC 27853 CCM 3955 at highest concentration measured after 24 to 48 hrs by alamar blue dye based broth microdilution assay; assay type: functional, organism-based
[18] = test system: Candida albicans; experiment: Antifungal activity against Candida albicans ATCC 24433 CCM 8320 at highest concentration measured after 24 to 48 hrs by alamar blue dye based broth microdilution assay; assay type: functional, organism-based
[19] = test system: Pichia kudriavzevii; experiment: Antifungal activity against Candida krusei ATCC 6258 CCM8271 at highest concentration measured after 24 to 48 hrs by alamar blue dye based broth microdilution assay; assay type: functional, organism-based
[20] = test system: Candida parapsilosis; experiment: Antifungal activity against Candida parapsilosis ATCC 22019 CCM 8260 at highest concentration measured after 24 to 48 hrs by alamar blue dye based broth microdilution assay; assay type: functional, organism-based
[21] = test system: Candida tropicalis; experiment: Antifungal activity against Candida tropicalis ATCC 750 CCM 8264 at highest concentration measured after 24 to 48 hrs by alamar blue dye based broth microdilution assay; assay type: functional, organism-based
[22] = test system: Aspergillus fumigatus; experiment: Antifungal activity against Aspergillus fumigatus ATCC 204305 at highest concentration measured after 24 to 48 hrs by alamar blue dye based broth microdilution assay; assay type: functional, organism-based
[23] = test system: Lichtheimia corymbifera; experiment: Antifungal activity against Lichtheimia corymbifera CCM 8077 at highest concentration measured after 24 to 48 hrs by alamar blue dye based broth microdilution assay; assay type: functional, organism-based
[24] = test system: Trichophyton interdigitale; experiment: Antifungal activity against Trichophyton interdigitale ATCC 9533 CCM 8377 at highest concentration measured after 72 to 120 hrs by alamar blue dye based broth microdilution assay; assay type: functional
[25] = biological target: T1, Decaprenylphosphoryl-beta-D-ribose oxidase (Mycobacterium tuberculosis (strain ATCC 25618 / H37Rv)) (UniProt P9WJF1); experiment: Inhibition of DprE1 in Mycobacterium tuberculosis H37Rv assessed as accumulation of trehalose dimycolates at 10 times MIC measured after 24 hrs in presence of [14C]-acetate by TLC-based autoradiography
T1 sequence (whole entry): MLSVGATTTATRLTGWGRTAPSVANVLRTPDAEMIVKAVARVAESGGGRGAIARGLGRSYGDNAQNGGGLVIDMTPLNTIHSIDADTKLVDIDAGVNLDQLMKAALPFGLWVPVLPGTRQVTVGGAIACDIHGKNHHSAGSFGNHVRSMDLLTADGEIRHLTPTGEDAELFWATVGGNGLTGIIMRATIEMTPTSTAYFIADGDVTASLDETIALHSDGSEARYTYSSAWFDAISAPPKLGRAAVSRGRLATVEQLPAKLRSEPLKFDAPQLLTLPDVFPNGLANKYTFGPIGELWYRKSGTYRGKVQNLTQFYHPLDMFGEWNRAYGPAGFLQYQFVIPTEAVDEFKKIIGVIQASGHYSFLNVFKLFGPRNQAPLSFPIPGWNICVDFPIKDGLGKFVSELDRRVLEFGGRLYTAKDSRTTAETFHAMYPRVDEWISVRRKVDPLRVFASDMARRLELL
In short: (§4)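 M. tuberculosis H37Rv cultures were exposed to compound at final 10× or 100× MIC, or to DMSO, together with [14C]-acetate at 1 µCi/ml final. After 24 h, lipids were extracted in CHCl3/CH3OH (2:1) for 2 h at 65 °C and given two Folch washes. Extracts were run on TLC in CHCl3/CH3OH/H2O (20:4:0.5), then autoradiographed for 7 days at -80 °C.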

[26] = biological target: T1, Decaprenylphosphoryl-beta-D-ribose oxidase (Mycobacterium tuberculosis (strain ATCC 25618 / H37Rv)); experiment: Inhibition of DprE1 in Mycobacterium tuberculosis H37Rv assessed as accumulation of trehalose monomycolates at 10 times MIC measured after 24 hrs in presence of [14C]-acetate by TLC-based autoradiography; in short: as §4

Row | SMILES | MIC99 [1] | MIC99 [2] | MIC99 [3] | MIC99 [4] | MIC99 [5] | MIC99 [6] | MIC99 [7] | MIC99 [8] | MIC99 [9] | Activity [10] | Activity [11] | Activity [12] | Activity [13] | Activity [14] | Activity [15] | Activity [16] | Activity [17] | Activity [18] | Activity [19] | Activity [20] | also measured
1 | COc1ccc(CSc2nnc(-c3cc([N+](=O)[O-])cc([N+](=O)[O-])c3)n2Cc2ccccc2)cc1 | 0.03 µM (≈ 0.0143 µg/mL) | 0.03 µM (≈ 0.0143 µg/mL) | 62 µM (≈ 29.6 µg/mL) | 62 µM (≈ 29.6 µg/mL) | 0.03 µM (≈ 0.0143 µg/mL) | 0.03 µM (≈ 0.0143 µg/mL) | 0.03 µM (≈ 0.0143 µg/mL) | 0.03 µM (≈ 0.0143 µg/mL) | 0.03 µM (≈ 0.0143 µg/mL) | inactive | inactive | inactive | inactive | inactive | inactive | inactive | inactive | inactive | inactive | inactive | Activity [21]: inactive; Activity [22]: inactive; Activity [23]: inactive; Activity [24]: inactive; inhibition [25]: inactive; inhibition [26]: inactive
2 | O=[N+]([O-])c1cc(-c2nnc(SCc3ccccc3)n2Cc2ccccc2)cc(C(F)(F)F)c1 | 0.03 µM (≈ 0.0141 µg/mL) | 0.03 µM (≈ 0.0141 µg/mL) | 250 µM (≈ 118 µg/mL) | 250 µM (≈ 118 µg/mL) | 0.03 µM (≈ 0.0141 µg/mL) | 0.03 µM (≈ 0.0141 µg/mL) | 0.03 µM (≈ 0.0141 µg/mL) | 0.06 µM (≈ 0.0282 µg/mL) | 0.06 µM (≈ 0.0282 µg/mL) | inactive | inactive | inactive | inactive | inactive | inactive | inactive | inactive | inactive | inactive | inactive | Activity [21]: inactive; Activity [22]: inactive; Activity [23]: inactive; Activity [24]: inactive; inhibition [25]: Active; inhibition [26]: Active
3 | COc1ccc(CSc2nnc(-c3cc([N+](=O)[O-])cc(C(F)(F)F)c3)n2Cc2ccccc2)cc1 | 0.5 µM (≈ 0.25 µg/mL) | 0.5 µM (≈ 0.25 µg/mL) | 250 µM (≈ 125 µg/mL) | 250 µM (≈ 125 µg/mL) | 0.5 µM (≈ 0.25 µg/mL) | 0.5 µM (≈ 0.25 µg/mL) | 0.5 µM (≈ 0.25 µg/mL) | 0.5 µM (≈ 0.25 µg/mL) | 1 µM (≈ 0.501 µg/mL) | inactive | inactive | inactive | inactive | inactive | inactive | inactive | inactive | inactive | inactive | inactive | Activity [21]: inactive; Activity [22]: inactive; Activity [23]: inactive; Activity [24]: inactive; inhibition [25]: Active; inhibition [26]: Active
